This data set in a line: Toxicity liver stage against HepG2, at 10uM. It is filed as cell-based. Details: test concentration 10 uM, cell line HepG2-A16-CD81EGFP. The conditions noted are these: human, HepG2-A16-CD81EGFP cells; read-out: INHIBITION
In a few lines:
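Uninfected HepG2-A16-CD81EGFP cells, 3 × 10^3 per well, 1536-well, plated on prespotted compound at 10 μM final, parasite-free screening media added to match infected plates; puromycin 10 μM positive, DMSO 0.5% negative; run in parallel with 48 h PbLuc assay at 37 °C, 5% CO2; viability by CellTiter-Glo luminescence, normalized to controls.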
Turning to `CSc1nnc(N(CCC#N)CCC#N)s1`, the cytotoxicity at 10 µM was determined as 8.95%.

Consider `CCCS(=O)(=O)NC(C)C(=O)NCc1ccc(N2CCCC2)nc1` (stereo unspecified), for which the cytotoxicity at 10 µM was -11.8%.

As for `COc1ccc(CN2CC[C@H](c3nnc(-c4ccco4)o3)C2)cc1`, the cytotoxicity at 10 µM was found to be 0.0623%.

As for `Cc1cc(C)cc(NC(=O)c2cnc(N3CCN(C)CC3)nc2C)c1`, the cytotoxicity at 10 µM is -15.5%.

As for `COc1ccccc1N1CCN(c2nc(N)nc3[nH]cnc23)CC1`, the cytotoxicity at 10 µM is 2.77%.

As for `Cc1c(C(=O)N2CCNC(=O)C2)sc2nc[nH]c(=O)c12`, the cytotoxicity at 10 µM is 0.709%.

Turning to `COC(=O)c1ccc(C(=O)N2CCC(c3nnc(C)s3)CC2)cc1`, the cytotoxicity at 10 µM is 4.95%.

With `O=C(NCCc1ccncc1)[C@H]1C[C@@H]2CCN(c3nncs3)C[C@H]2O1`, the cytotoxicity at 10 µM was determined as 4.36%.

As to `CCn1cc(NC(=O)C2CCC(=O)N2Cc2ccco2)cn1` (stereo unspecified), the cytotoxicity at 10 µM is -0.607%.

Take `COc1cccc(O[C@H]2CCN(c3nc(C)cc(C)n3)CC[C@@H]2O)c1`: the cytotoxicity at 10 µM was 2.58%.

`Cc1ccc(S(=O)(=O)N2CC[C@@H]3C[C@H](NC(=O)c4ccncc4)[C@@H]32)cc1`: the cytotoxicity at 10 µM was determined as 0.385%.

Consider `CCCn1nc(C)c(-c2cncn2CC2(N(C)C)CCC(C)CC2)c1C` (stereo unspecified), for which the cytotoxicity at 10 µM turned out to be 9.35%.

For `Cc1nc(N)ncc1C(=O)N1CCCC1(C)C(=O)N(C)C` (stereo unspecified), the cytotoxicity at 10 µM is 10.2%.

`CC(=O)Nc1nc(SCc2ccc3c(c2)OCO3)ns1`: the cytotoxicity at 10 µM is -8.98%.

Take `Cc1ncncc1C(=O)N1CCOC(C(=O)NC2CCCC2)C1` (stereo unspecified): the cytotoxicity at 10 µM is -4.23%.

`Cc1cc(C)nc(C2CCCN2C(=O)c2coc(C)n2)n1` (stereo unspecified): the cytotoxicity at 10 µM came to 6.93%.

In the case of `Nc1nccc(C2CCN(CC3CC3)C2)n1` (stereo unspecified), the cytotoxicity at 10 µM came to 8.54%.

In the case of `Cc1ncccc1Oc1nccnc1C1CCCN(C(C)C)C1` (stereo unspecified), the cytotoxicity at 10 µM was -10.1%.

As for `COc1ccc(-n2cnc(Cl)c2CO)cc1`, the cytotoxicity at 10 µM was found to be 2.49%.

For `O=C(Nc1cnn(CC(F)F)c1)c1cccc(-n2cnnn2)c1`, the cytotoxicity at 10 µM was found to be 6.01%.

With `COCCC(=O)N1CCC(NC(=O)c2cscc2C)CC1`, the cytotoxicity at 10 µM was -14.2%.

For the compound `CN(CCCOc1ccccc1)Cc1nccn1C`, the cytotoxicity at 10 µM worked out at 2.07%.

Take `NC(=O)C1CCCN1C(=O)c1cc(C2CC2)nc2ccc(F)cc12` (stereo unspecified): the cytotoxicity at 10 µM was 1.75%.

Turning to `COc1cccc(C2CCCN2C(=O)c2ccc(=O)n(C)c2)c1` (stereo unspecified), the cytotoxicity at 10 µM was -1.72%.

Consider `Cc1nc(CNC(=O)NCC(F)(F)F)oc1C`, for which the cytotoxicity at 10 µM is -1.72%.

Regarding `O=C(NC1CCS(=O)(=O)c2ccccc21)c1cccs1` (stereo unspecified), the cytotoxicity at 10 µM was -0.0399%.

With `CC(C)(CNC(=O)C1CCCN1S(C)(=O)=O)N1CCOCC1` (stereo unspecified), the cytotoxicity at 10 µM turned out to be 2.72%.

For `CN(C)c1cc2c(nn1)CCN(C(=O)C1COc3ccccc3C1)C2` (stereo unspecified), the cytotoxicity at 10 µM is 14.3%.

Take `CCOCCC1(CNC(=O)c2ccncc2Cl)CCC1`: the cytotoxicity at 10 µM came out at 5.38%.

Turning to `CC1CCCCN1Cc1nc(Cc2ccccc2)no1` (stereo unspecified), the cytotoxicity at 10 µM came to 4.61%.

On to `CCNC(=O)COc1ccc(C(=O)NC(C)CCc2ccco2)cc1` (stereo unspecified), for which the cytotoxicity at 10 µM was found to be 12.2%.

Regarding `CC(C)c1noc(CCC(=O)NC(C)c2nnc3n2CCC3)n1` (stereo unspecified), the cytotoxicity at 10 µM was 2.59%.

Regarding `CCS(=O)(=O)N1CCC(NCC2CNc3cc(C)nn3C2)CC1` (stereo unspecified), the cytotoxicity at 10 µM was 0.286%.

On to `Cc1oc(-c2ccsc2)nc1CC(=O)NCC(C)(C)CN(C)C`, for which the cytotoxicity at 10 µM is -5.81%.

For `Cc1ccc(C)c(CC(=O)NC2(C#N)CCOCC2)c1`, the cytotoxicity at 10 µM was 6.31%.

In the case of `CCN(C1CCN(c2cccc(F)c2C(C)=O)CC1)S(C)(=O)=O`, the cytotoxicity at 10 µM was 5.17%.

Turning to `COCc1csc(NC(=O)NCc2ccsc2)n1`, the cytotoxicity at 10 µM turned out to be 4.53%.

`CC(C)C1CCCN1C(=O)c1ccc(-n2ncc(C#N)c2N)cc1` (stereo unspecified): the cytotoxicity at 10 µM is -1.89%.

On to `CCSc1ccc(C(=O)N2CCCCC2C(=O)N2CCCC2)cn1` (stereo unspecified), for which the cytotoxicity at 10 µM amounted to 10.5%.

As to `O=C(c1ccc(F)c(F)c1)N1CCCCC1c1nc[nH]n1` (stereo unspecified), the cytotoxicity at 10 µM is -7.47%.

On to `COCCC(=O)N1CCCC1c1cccc(C)c1C` (stereo unspecified), for which the cytotoxicity at 10 µM was determined as 5.79%.

For the compound `C=C(C)CN1C(=O)CC(Cc2ccc(F)cc2)C1=O` (stereo unspecified), the cytotoxicity at 10 µM amounted to 1.62%.

For `CCN(C(=O)CN1CCCC1c1cccs1)c1ccccc1C` (stereo unspecified), the cytotoxicity at 10 µM turned out to be 3.7%.

As for `CN(C)C(=O)CNC(CC(F)(F)F)c1ccc(Cl)cc1` (stereo unspecified), the cytotoxicity at 10 µM is -3.53%.

Turning to `COCc1cccc(C(=O)N(C)Cc2ncc(C)c(OC)c2C)c1`, the cytotoxicity at 10 µM was -13.1%.

In the case of `CC(C)C(=O)N1CCC(NCc2c(C(C)C)nn(C)c2N(C)C)CC1`, the cytotoxicity at 10 µM is 5.21%.

Consider `O=C1CCN(CCCS(=O)(=O)c2ccc(Cl)cc2)CCN1`, for which the cytotoxicity at 10 µM was 2.43%.

`CC(NC(=O)Cn1cccn1)c1cccnc1` (stereo unspecified): the cytotoxicity at 10 µM was 15.9%.

Turning to `CCC(C)N(C)CCNC(=O)NCc1cccc(-n2cncn2)c1` (stereo unspecified), the cytotoxicity at 10 µM is -8.1%.

Turning to `Cc1nc(C)n(C2CCCN(C(=O)CCc3ccncc3)C2)n1` (stereo unspecified), the cytotoxicity at 10 µM is -5.23%.

Regarding `CCN1CC[C@@H]2OC[C@H](C(=O)NCc3cccs3)C[C@@H]2C1`, the cytotoxicity at 10 µM was -106%.

Turning to `Cn1ncc2c1C(COCC1CC1)CN(Cc1ccco1)C2` (stereo unspecified), the cytotoxicity at 10 µM is -78.6%.

Regarding `Cn1ccc(C(=O)NC2CCC23CCN(C(=O)N2CCCC2)CC3)c1` (stereo unspecified), the cytotoxicity at 10 µM turned out to be 2.01%.

With `Cc1cc2nc(C3CCCCC3)c(-c3ccnc(NCCO)n3)cn2n1`, the cytotoxicity at 10 µM is -0.0295%.

With `Cc1cc(C(=O)N2CCC3(CC2)c2nc[nH]c2CCN3CC(C)C)no1`, the cytotoxicity at 10 µM came to 11.1%.

Turning to `COC(=O)c1ccc(CNC2CC(=O)N(Cc3cccc(F)c3)C2)cc1` (stereo unspecified), the cytotoxicity at 10 µM amounted to 4.43%.

Consider `COCc1nnc(C(=O)N(C)Cc2cnc3ccccn23)o1`, for which the cytotoxicity at 10 µM worked out at 1.69%.

Regarding `CCn1cncc1C1CC(=O)Nc2c1c(C)nn2C` (stereo unspecified), the cytotoxicity at 10 µM is -0.557%.

In the case of `Cc1nn(C)c(C)c1C(C)NC(=O)c1cc(CN2CCC(O)CC2)on1` (stereo unspecified), the cytotoxicity at 10 µM worked out at 0.894%.

For `Cc1cccc2c1nc(CCO)n2-c1ccc(C(=O)N2CCCC2)o1`, the cytotoxicity at 10 µM was found to be 7.39%.

For `CC(C)N1CC(C(=O)N2CCc3c(nc(CC4CC4)[nH]c3=O)C2)CC1=O` (stereo unspecified), the cytotoxicity at 10 µM is -8.25%.

On to `Cc1cccc2[nH]c(C3CCN(C(=O)c4cnc[nH]c4=O)CC3)nc12`, for which the cytotoxicity at 10 µM came out at 2.75%.

With `CCNc1ncc(C(=O)NCCNc2ccncc2C)cn1`, the cytotoxicity at 10 µM was -6.83%.

Turning to `COc1cccc(C(=O)N2C[C@@H](CN(C)CCO)[C@@H](CO)C2)c1C`, the cytotoxicity at 10 µM is -4.17%.

As for `CN1CCCN(C[C@@H]2CN(c3nc(C(N)=O)cs3)C[C@@H]2CO)CC1`, the cytotoxicity at 10 µM came out at 2.67%.

Consider `CCn1cnnc1Cc1nc2c([nH]1)CC(c1ccc(Cl)cc1)CNC2=O` (stereo unspecified), for which the cytotoxicity at 10 µM was -48.9%.

In the case of `CN(C)CC1(O)CCN(Cc2cnc3c(-c4ccccc4)cnn3c2)C1` (stereo unspecified), the cytotoxicity at 10 µM is -6.16%.

`CCC[C@H]1CN(C(=O)Cn2ccccc2=O)C[C@@H]1NS(C)(=O)=O`: the cytotoxicity at 10 µM was 11.1%.

Regarding `CN(C)CCCn1ccnc1C1CCN(c2cccc(C(=O)O)n2)CC1`, the cytotoxicity at 10 µM was determined as 6.87%.

Take `CCCc1cc(C(=O)N[C@H](C)[C@@H](O)c2ccc(O)cc2)n(C)n1`: the cytotoxicity at 10 µM was 1.48%.

Turning to `Cc1nsc(NC(=O)N2CCN(Cc3ccccc3F)C(=O)C2)n1`, the cytotoxicity at 10 µM is -4.25%.

`N#Cc1ccccc1CN1CCC(c2nccn2CC2CCC2)CC1`: the cytotoxicity at 10 µM is -10.1%.

On to `COCCn1cnnc1C(C)NC(=O)c1[nH]c2c(C)cc(C)cc2c1C` (stereo unspecified), for which the cytotoxicity at 10 µM was -9.11%.

As to `CC[C@@]1(O)CCN(C(=O)c2ccc(-n3cnnc3)cc2)C[C@H]1O`, the cytotoxicity at 10 µM amounted to 3.86%.

`CNc1ncccc1C(=O)N1CCCC2(CCN(C)CC2)CC1`: the cytotoxicity at 10 µM was -9.17%.

Take `Cc1cccc2c1nc(CCO)n2-c1ccc(NS(C)(=O)=O)nc1`: the cytotoxicity at 10 µM was determined as 2.34%.

`CCNC(=O)N1CCC(Nc2nccc(NCC)n2)CC1`: the cytotoxicity at 10 µM is -3.6%.

With `CC(C)NCC1(O)CCCN(CCC2CCCCC2)C1=O` (stereo unspecified), the cytotoxicity at 10 µM was -2.53%.

In the case of `Nc1nnc(CCCNC(=O)c2ccc(C3CCCNC3)cc2)s1` (stereo unspecified), the cytotoxicity at 10 µM was -1.28%.

With `Cc1nc(NCCSc2cnn[nH]2)c2cccnc2n1`, the cytotoxicity at 10 µM was 2.98%.

Regarding `O=C1CCC(=O)N1c1nn(Cc2ccccc2Cl)cc1Cl`, the cytotoxicity at 10 µM is -6.69%.

`COCCCNC(=O)CN(C)C(=O)c1ccccc1O`: the cytotoxicity at 10 µM is -7.04%.

For `Cc1ccc2oc(C(=O)N3CCCC(n4ccnc4C)C3)cc2n1` (stereo unspecified), the cytotoxicity at 10 µM was -3.37%.

Consider `N#Cc1ccc(F)c(CN2CCCC2Cn2cccn2)c1` (stereo unspecified), for which the cytotoxicity at 10 µM was -7.69%.

Turning to `Cc1nocc1C(=O)N1CCOC2(COCCN(C(C)C)C2)C1` (stereo unspecified), the cytotoxicity at 10 µM is 10%.

Turning to `Cc1nc2c(cc1C(=O)O)CCN(Cc1ccsc1)CC2`, the cytotoxicity at 10 µM turned out to be 9.62%.

With `c1cncc(N2CCCn3nnc(COCC4CC4)c3C2)c1`, the cytotoxicity at 10 µM was found to be 5.5%.

In the case of `CN(C)C(=O)N1CCC2(CC1)CCN(Cc1ccccn1)C2=O`, the cytotoxicity at 10 µM came out at 2.05%.

Take `Cc1noc(C)c1CN1C[C@@H](N(C)Cc2ccco2)[C@H]2OCCC[C@H]21`: the cytotoxicity at 10 µM was -70.9%.

For the compound `CN(C)S(=O)(=O)N1CCC[C@]2(C[C@@H](Oc3ncccc3F)CO2)C1`, the cytotoxicity at 10 µM was -82.2%.

`CC(=O)N1CCOCC2(CCN(Cc3ccc(C)s3)CC2)C1`: the cytotoxicity at 10 µM is -5.39%.

Regarding `CN(C)CCN1CCCC12CCN(C(=O)c1cccn1C)CC2`, the cytotoxicity at 10 µM was -2.03%.

Regarding `c1csc(CN2CCn3c(Cn4cncn4)cnc3C2)c1`, the cytotoxicity at 10 µM was -71.7%.

Regarding `c1csc(CN2CCc3nnc(COc4cncnc4)n3CC2)c1`, the cytotoxicity at 10 µM was 2.49%.

Consider `O=C(N[C@@H]1CN(c2ncccn2)C[C@@H]2CCCO[C@@H]21)c1cnccn1`, for which the cytotoxicity at 10 µM worked out at 0.199%.

Take `CN(C)S(=O)(=O)N1C[C@H]2CC[C@@H](C1)N(Cc1ccc3c(c1)OCCO3)C2`: the cytotoxicity at 10 µM was 4.52%.

(Values after ChEMBL document CHEMBL4513216, “Probing the Open Global Health Chemical Diversity Library for Multistage-Active Starting Points for Next-Generation Antimalarials” (ACS Infect Dis, 2020).)
